This is a sample that favours compounds with a hit; in the whole collection about 3.4% have one here.
Redox H2O2 prof = compounds producing H2O2 with reducing agent – biochemical, NIH compound library profiling, artefact control for MLSCN library redox annotation, primary screen; 200,000 tested, 0.03% active; DTT-dependent redox cycling H2O2, phenol red/HRP absorbance; 100% = 100 µM peroxide control, 0% = buffer; activation, % at 10 µM;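 active = activation of at least 50% relative to the plate's high and low controls in the primary single-dose screen; inactive = activation below 50%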;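 also: compound incubated with DTT at 0.8 mM final as the reducing agent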
p97 inhibitor = blocks human p97 ATPase activity | P55072 | inhibition, % at 8 µM | 220,000 tested, 0.42% active | recombinant p97 ATPase, Kinase-Glo ATP luminescence, 3 h; in the data active = inhibition above about 15%;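 also: 0% = DMSO vehicle and 100% = wells lacking enzyme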
Mdm2 ligase inh = Mdm2 E3 ligase (human) inhibition. Q00987. cell-based MDM2 ubiquitination luciferase reporter, 2 h; 0 = plate control, 100 = twice control, blank-subtracted. signal enhancement, % at 5 µM. 210,000 tested, 0.11% active. AID 1230;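 active = signal enhancement of 30% or more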;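 also: luminescence tracks abundance of the self-degrading MDM2-luciferase fusion protein; higher signal means inhibition of MDM2 E3 ligase activity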
Target sequence (Q00987 whole entry, looked up, the tested form may be a part): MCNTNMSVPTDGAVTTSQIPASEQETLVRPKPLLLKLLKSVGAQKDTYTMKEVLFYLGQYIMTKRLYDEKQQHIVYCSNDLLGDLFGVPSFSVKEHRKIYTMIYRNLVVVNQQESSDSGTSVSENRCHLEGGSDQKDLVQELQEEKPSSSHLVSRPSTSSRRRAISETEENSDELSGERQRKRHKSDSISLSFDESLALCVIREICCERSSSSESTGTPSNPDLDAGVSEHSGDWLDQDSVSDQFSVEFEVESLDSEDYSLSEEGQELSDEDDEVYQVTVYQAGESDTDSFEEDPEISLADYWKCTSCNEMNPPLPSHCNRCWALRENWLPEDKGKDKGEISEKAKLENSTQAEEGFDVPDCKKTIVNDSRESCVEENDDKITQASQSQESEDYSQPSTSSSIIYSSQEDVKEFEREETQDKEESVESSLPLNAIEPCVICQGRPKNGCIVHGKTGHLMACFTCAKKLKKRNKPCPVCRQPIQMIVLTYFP
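Buffer or medium: Cells held in DMEM | Assay system: Stable mammalian line carrying autodegrading MDM2–luciferase fusion reporter | Quantity: 2000 cells/well | Times: 4 h settle plus 2 h compound, 37 °C | Doses: One concentration, 5 µM, with 0.2% DMSO | Technique: Luminescence with SteadyLite reagent, 15 min at room temperature | Benchmarks: Plate controls and plate blanks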
PKD1 kinase inh = PKD1 (human) kinase inhibition | PKD1 kinase fluorescence polarization assay | inhibition, % (test concentration not listed) | 200,000 tested, 0.056% active | Q15139; in the data active = inhibition above about 50%
ROMK mod = modulators of human ROMK potassium channel | B-score at 10 µM | 130,000 tested, 2% active | P48048 | Tet-inducible ROMK, thallium flux fluorescence; actives lie on both sides;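 active = signal ratio slope over the read window, or its plate-corrected B-score, at least 3 SD from the plate mean, either direction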;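 also: B-score of the F/F0 ratio slope over 7 to 12 s after thallium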
Cl transport mod = modulates chloride dependent transport by human KCC2. B-score of Tl+ flux slope (higher = more flux/activation; lower = inhibition) at 10 µM. Q9H2X9. 190,000 tested, 2.2% active. KCC2 cells, thallium flux FluoZin-2 fluorescence;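 active = thallium flux slope and its plate-corrected score both differing from the plate sample mean at a set confidence after two filtering rounds, in either direction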;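 also: slope of fluorescence scaled to starting intensity during 10 to 20 s after thallium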
p97 confirm = confirmation of human p97 ATPase inhibitors. inhibition, % at 8 µM. shares compounds with p97 inhibitor. 760 tested, 44% active. recombinant p97 ATPase, Kinase-Glo ATP luminescence;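 active = percent inhibition of p97 ATPase above a set limit, the primary screen's mean plus 3 SD, cut at about 15% in these data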;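 also: 0% = DMSO wells and 100% = wells lacking p97 protein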
* = called active by the depositor.

COc1cc(CN2CC(=O)N(c3ccc(C)c(C)c3)C2=S)cc(OC)c1OC was read as Redox H2O2 prof 0, p97 inhibitor 7, Mdm2 ligase inh 1, PKD1 kinase inh -3, ROMK mod 0.15 and Cl transport mod 0.011.
For CC(c1ccccc1F)n1cc(C(=O)NCCCc2nc3ccccc3[nH]2)nn1 (stereo not given) the results were Redox H2O2 prof 0, p97 inhibitor 5, Mdm2 ligase inh -4, PKD1 kinase inh 3, ROMK mod -0.09 and Cl transport mod 0.018.
For CC(NC(=O)Nc1ccc(O)cc1)(C(F)(F)F)C(F)(F)F the results were Redox H2O2 prof 0, p97 inhibitor 30*, Mdm2 ligase inh -2, PKD1 kinase inh -6, ROMK mod 0.61, Cl transport mod 0.46 and p97 confirm 1.
`CC1(C)Cc2ccccc2C(=NCC(=O)O)N1` gave Redox H2O2 prof 8, p97 inhibitor 3, Mdm2 ligase inh -8, PKD1 kinase inh -1 and ROMK mod 0.12.
CN1CN(C)c2cccc3cccc1c23 was read as Redox H2O2 prof 1, p97 inhibitor 29*, Mdm2 ligase inh 4, PKD1 kinase inh 0, ROMK mod -1.3, Cl transport mod 1.8 and p97 confirm 5.
`CC(C(=O)Nc1ccc2c(c1)OCO2)N1CCN(C)CC1` (stereo not given) gave p97 inhibitor 22*, Mdm2 ligase inh -21, Cl transport mod 0.46 and p97 confirm 4.
Cc1ccn2c(CNCCn3cccn3)c(C(=O)N3CCCCCC3)nc2c1 was read as Redox H2O2 prof 0, p97 inhibitor 0, Mdm2 ligase inh 2, PKD1 kinase inh 2, ROMK mod -1.3 and Cl transport mod 0.19.
CC(C)c1ccc(OCc2ccc(C(=O)O)o2)cc1 was read as p97 inhibitor 5 and Cl transport mod -0.57.
COc1ccccc1Oc1ccc(S(=O)(=O)N2CCCC2)cc1 was read as Redox H2O2 prof 1, p97 inhibitor 0, Mdm2 ligase inh -2, PKD1 kinase inh -4 and Cl transport mod -0.17.
For Cc1cccc(Nc2cc(C)c3c(O)cccc3n2)c1C the results were Redox H2O2 prof 2, p97 inhibitor 23*, PKD1 kinase inh 0, ROMK mod -0.71, Cl transport mod -2.6 and p97 confirm 16*.
For COc1cccc(NC(=S)Nc2ccc(O)cc2)c1 the results were p97 inhibitor 11 and Cl transport mod 0.007.
Cc1onc(-c2ccccc2)c1NC(=O)N(CCC(=O)O)Cc1ccccc1 was read as p97 inhibitor -1 and Mdm2 ligase inh -4.
O=C(O)c1cccc(CN2C(=O)SC(Nc3cccc4ccccc34)C2=O)c1 (stereo not given) was read as Redox H2O2 prof -9, p97 inhibitor 17*, Mdm2 ligase inh -10, PKD1 kinase inh -7, ROMK mod 0.044 and p97 confirm 13.
O=C1c2ccccc2CCCC12N=NCC2c1cccc2ccccc12 (stereo not given) was read as Redox H2O2 prof -9, p97 inhibitor 0, Mdm2 ligase inh -4, PKD1 kinase inh 2 and Cl transport mod -0.012.
O=C(Nc1cccc2nsnc12)c1ccc(-c2cccc(Cl)c2)o1 was read as Redox H2O2 prof 1, p97 inhibitor 18*, Mdm2 ligase inh 3, PKD1 kinase inh 8 and p97 confirm 5.
Screening C#CCOCCOCCOCCNc1nc(N2CCN(C(=O)[C@H](Cc3ccc(O)cc3)n3cc([C@@H](N)C(C)CC)nn3)CC2)nc(N2CCN(C(=O)[C@H](Cc3cc4ccccc4[nH]3)n3cc([C@@H](N)CC(C)C)nn3)CC2)n1 (stereo not given in full) returned Redox H2O2 prof 1, p97 inhibitor 22*, PKD1 kinase inh -6, Cl transport mod 1.2 and p97 confirm 13.
`O=c1cc2c(=O)oc3cc(O)c(O)oc3c2c(O)c1O` gave p97 inhibitor 26*, Mdm2 ligase inh -37, Cl transport mod -0.28 and p97 confirm 23*.
